Data on 31 molecules can be found in ChEMBL document CHEMBL2321659, “Design, synthesis, and biological evaluation of indenoisoquinoline rexinoids with chemopreventive potential” (J Med Chem, 2013).

Series [1] deals with T1, Retinoic acid receptor RXR-alpha (Homo sapiens) (UniProt P19793).
T1 sequence (whole entry): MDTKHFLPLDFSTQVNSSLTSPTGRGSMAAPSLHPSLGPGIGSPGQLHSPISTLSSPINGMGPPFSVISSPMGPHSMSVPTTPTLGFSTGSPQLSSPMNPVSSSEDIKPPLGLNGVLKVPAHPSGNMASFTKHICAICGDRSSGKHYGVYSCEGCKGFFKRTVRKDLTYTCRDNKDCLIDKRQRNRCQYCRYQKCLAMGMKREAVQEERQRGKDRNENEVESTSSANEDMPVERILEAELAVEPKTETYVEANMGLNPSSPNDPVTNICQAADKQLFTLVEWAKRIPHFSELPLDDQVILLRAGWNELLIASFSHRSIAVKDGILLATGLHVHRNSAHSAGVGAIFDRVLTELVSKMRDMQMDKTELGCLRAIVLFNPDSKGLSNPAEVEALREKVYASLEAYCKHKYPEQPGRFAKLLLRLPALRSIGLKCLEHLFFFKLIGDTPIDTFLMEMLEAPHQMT
Nature of the series: Activation of human RXRalpha activity expressed in COS1 cells assessed as induction ratio at 50 uM after 12 hrs by RXRE-luciferase reporter gene assay relative to untreated control. The series is classed as cell-based. Conditions: COS-1. In short, it runs like this:
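COS-1 cells transiently co-transfected per well with 100 ng RXRE-firefly luciferase reporter, 50 ng human RXRα expression vector and 3 ng Renilla luciferase vector using Lipofectamine 2000 for 24 h, then exposed to compound for a further 12 h. Dual-luciferase read-out. Induction ratio taken at 50 µM test concentration.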
On the technique in general: A reporter such as luciferase makes a cellular process visible.

Series [2] in a line: Cytotoxicity against African green monkey COS1 cells assessed as cell survival. The series is classed as cell-based. Also noted: concentration or dose not given beside the values. Conditions: chlorocebus aethiops, COS-1 cells; read-out: Activity.
For series [3], the target named is T2, Retinoic acid receptor RXR-alpha (Homo sapiens, UniProt P19793).
T2 sequence (P19793 whole entry): T1 sequence (whole entry)
Put plainly: Activation of human RXRalpha activity expressed in COS1 cells after 12 hrs by RXRE-luciferase reporter gene assay. The series is classed as cell-based, COS-1.

Series [4] has as its target T3, Vitamin D3 receptor (Homo sapiens) (UniProt P11473).
T3 sequence (whole entry): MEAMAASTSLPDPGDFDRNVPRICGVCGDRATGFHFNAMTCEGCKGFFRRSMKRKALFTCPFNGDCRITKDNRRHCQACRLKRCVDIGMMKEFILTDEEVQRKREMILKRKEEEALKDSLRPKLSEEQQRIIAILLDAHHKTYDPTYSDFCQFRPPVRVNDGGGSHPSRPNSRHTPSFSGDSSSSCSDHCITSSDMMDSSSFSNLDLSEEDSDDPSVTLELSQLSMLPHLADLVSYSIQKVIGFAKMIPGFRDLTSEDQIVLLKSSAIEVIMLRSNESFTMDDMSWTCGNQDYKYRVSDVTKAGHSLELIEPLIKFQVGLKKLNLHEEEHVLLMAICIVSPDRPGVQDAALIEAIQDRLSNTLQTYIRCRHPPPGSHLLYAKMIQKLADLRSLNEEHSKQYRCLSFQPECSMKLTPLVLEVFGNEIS
Put plainly: Binding affinity to VDR (unknown origin) after 30 mins by ultrafiltration LC-MS/MS analysis relative to 6-(6-aminohexyl)-5H-indeno[1,2-c]isoquinoline-5,11(6H)-dione. Set-up: Activity: concentration or dose not given beside the values. In short, it runs like this:
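Recombinant VDR incubated with ligand in 20 µL for 30 min at 37 °C in the dark with shaking. Then ultrafiltration at 4 °C and rinses with cold 50 mM ammonium acetate/0.1 mM NaCl pH 8.0. Bound ligand released with methanol containing genistein, dried under N2 and quantified by LC-MS. Controls were boiled hVDR or no protein.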

The target in series [5] is T1, Retinoic acid receptor RXR-alpha (Homo sapiens). Put plainly: Binding affinity to RXRalpha (unknown origin) at 10 uM after 2 hrs by ultrafiltration LC-MS/MS analysis relative to control. The method, boiled down: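 Purified RXRα (10 µM stock in 50 mM Tris-HCl pH 7.5, 50 mM KCl, 1 mM EDTA) incubated with ligand (final 10 µM, DMSO) for 2 h at room temperature. Then 10 kDa ultrafiltration at 4 °C, three ammonium acetate pH 7.5 washes, release with 90% methanol, UHPLC-MS/MS (SRM). Binding ratio is peak area versus denatured-RXRα (60–70 °C, 15 min) control.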

The subject of series [6] is HL-60. Nature of the series: Cell cycle arrest in human HL60 cells assessed as accumulation at subG1 phase at 250 nM relative to control. The series is classed as functional.
The target in series [7] is T3, Vitamin D3 receptor (Homo sapiens). Put plainly: Binding affinity to VDR (unknown origin) assessed as inhibition of curcumin binding after 30 mins by ultrafiltration LC-MS/MS analysis.
Series [8] has as its system HL-60. Put plainly: Cell cycle arrest in human HL60 cells assessed as accumulation at subG1 phase at 13 nM relative to control. The series is classed as functional.
For series [9], the system named is HL-60. Put plainly: Cytotoxicity against human HL60 cells assessed as inhibition of cell proliferation after 96 hrs. In kind it is functional, cell-based. Conditions: HL-60, 96 h.

SMILES strings stand for the structures. Calls of active or inactive are those of the source. The calls are words filed in the database; no cut-off is given here. Some results are limits rather than exact numbers.

Take `O=C(O)CCn1c2c(c3ccc(Br)cc3c1=O)C(=O)c1ccccc1-2`: the Ratio in series [1] is less than 1. The viability in series [2] is 98%.

In the case of `NCCCn1c2c(c3ccccc3c1=O)C(=O)c1ccccc1-2`, the Ratio in series [1] came out at 11.4. In [3], the EC50 – broadly, the concentration giving half of the maximal effect – came to 8.66 µM. Moreover, in series [4], the Activity came out at 42.7% and the fold change (FC) turned out to be 0.427. The viability in [2] turned out to be 50.8%.

Turning to `O=C1c2ccccc2-c2c1c1ccc(Br)cc1c(=O)n2CCCN1CCOCC1`, the Ratio in series [1] was less than 1. Further, the viability in [2] was determined as 100%.

For `COC(=O)/C=C/c1ccc2c3c(n(CCCN)c(=O)c2c1)-c1ccccc1C3=O`, in series [1], the Ratio is less than 1. For the same molecule, the viability in series [2] came to 90.4%.

Regarding `COc1ccc2c(c1)C(=O)c1c-2n(CCCN)c(=O)c2ccccc12`, the Ratio in [1] is more than 1. The concentration for a half-maximal effect (EC50) in series [3] is 4.84 µM. Besides, the viability in series [2] was 46.8%.

As to `COC(=O)CC(=O)Nc1ccc2c3c(n(CCCN)c(=O)c2c1)-c1ccccc1C3=O`, the Ratio in series [1] was more than 1. Besides, the EC50 in series [3] is more than 44.5 µM. Also, in series [2], the viability was 85%. For the same molecule, in [5], the fold change (FC) came to 1.7.

`CC(=O)Nc1ccc2c3c(n(CCCN)c(=O)c2c1)-c1ccccc1C3=O`: the EC50 in [3] was more than 34.7 µM. Moreover, the viability in [2] amounted to 69.2%.

With `O=C1c2ccccc2-c2c1c1ccccc1c(=O)n2CCCn1ccnc1`, the Ratio in [1] is less than 1. Further, the viability in [2] was 100%.

`COc1cc2c3c(n(CCCN)c(=O)c2cc1OC)-c1ccc(F)cc1C3=O`: the Ratio in [1] was less than 1. For the same molecule, the viability in series [2] turned out to be 23.8%.

Regarding `NCCCn1c2c(c3ccc([N+](=O)[O-])cc3c1=O)C(=O)c1ccccc1-2`, in series [1], the Ratio was less than 1. Besides, in [2], the viability is 32.1%.

`CCOC(=O)CNc1ccc2c3c(n(CCCN)c(=O)c2c1)-c1ccccc1C3=O`: in series [1], the Ratio was less than 1. In series [4], the Activity is 1.62% and the fold change (FC) came to 0.0162. The viability in series [2] was determined as 22.2%. Moreover, the outcome in series [5] was inactive.

`NCCCn1c2c(c3ccc(N)cc3c1=O)Cc1ccccc1-2`: the Ratio in [1] is more than 1. This molecule had an EC50 in [3] of 10 µM. Moreover, in series [4], the Activity came out at 15.1% and the fold change (FC) turned out to be 0.151. For the same molecule, the viability in series [2] came to 49.3%.

Take `NCCCn1c2c(c3ccc(NCC(=O)O)cc3c1=O)C(=O)c1ccccc1-2`: the Ratio in series [1] is more than 1. For the same molecule, the response in [3] was half-maximal at 8.4 µM (EC50). The viability in series [2] was 61.2%.

For `CN(C)CCCn1c2c(c3ccc(C#N)cc3c1=O)C(=O)c1ccccc1-2`, in series [1], the Ratio was more than 1. Besides, the EC50 in series [3] is more than 20.7 µM. Further, the viability in series [2] came out at 54.8%.

With `C[N+](C)(C)CCCn1c2c(c3ccccc3c1=O)C(=O)c1ccccc1-2`, in [1], the Ratio is less than 1. In series [2], the viability is 99.4%.

For `CN(C)CCCn1c2c(c3ccc(Br)cc3c1=O)C(=O)c1ccccc1-2`, the Ratio in series [1] was more than 1. This molecule also yielded a concentration for a half-maximal effect (EC50) in series [3] of 18.4 µM. In addition, the viability in series [2] amounted to 48.5%.

With `COC(=O)c1ccc2c3c(n(CCCN(C)C)c(=O)c2c1)-c1ccccc1C3=O`, the Ratio in series [1] was more than 1. In series [3], this molecule showed an EC50 of 19.5 µM. Also, the viability in series [2] amounted to 21.7%.

Regarding `CN(C)CCCn1c2c(c3ccccc3c1=O)C(=O)c1ccccc1-2`, in series [1], the Ratio was more than 1. For the same molecule, the midpoint of the response in series [3], the EC50, lay at 9.6 µM. The viability in series [2] is 52.5%. Besides, the fold change (FC) in series [5] amounted to 2.6.

As for `CNCCCn1c2c(c3ccc(Br)cc3c1=O)C(=O)c1ccccc1-2`, the Ratio in [1] was more than 1. In [3], the midpoint of the response, the EC50, lay at 10.7 µM. Moreover, in series [2], the viability amounted to 31.3%.

Turning to `CNCCCn1c2c(c3ccc([N+](=O)[O-])cc3c1=O)C(=O)c1ccccc1-2`, the Ratio in [1] is less than 1. Further, the viability in [2] was 33.1%.

Regarding `NCCCn1c2c(c3ccc(N)cc3c1=O)C(=O)c1ccccc1-2`, in [3], the half-maximal effective concentration (EC50) was 4.4 µM. In addition, the Activity in series [6] was 28.7%; in series [8], 4.5%. Further, the inhibition entry in series [7] is “inactive”. Also, the viability in [2] stood at 52.1%. Also, in series [9], the IC50 (usually the concentration that inhibits the measured activity by half) came to 0.092 µM.

Consider `COC(=O)c1ccc2c3c(n(CCCN)c(=O)c2c1)-c1ccccc1C3=O`, for which the Ratio in [1] was less than 1. In [2], the viability is 55%.

In the case of `CN(C)CCCn1c2c(c3ccc(N)cc3c1=O)C(=O)c1ccccc1-2`, the Ratio in series [1] is more than 1. In series [3], this molecule returned a half-maximal effective concentration (EC50) of 7 µM. Also, in series [4], the Activity was found to be 21.4% and the fold change (FC) came to 0.214. Further, the viability in series [2] came to 53.7%. Moreover, the fold change (FC) in series [5] is 2.5.

Turning to `CNCCCn1c2c(c3ccccc3c1=O)C(=O)c1ccccc1-2`, in [1], the Ratio was more than 1. The molecule further yielded an EC50 in [3] of 9.22 µM. Further, in series [2], the viability was determined as 51.2%. Also, in series [5], the fold change (FC) was 7.6.

`NCCn1c2c(c3ccccc3c1=O)C(=O)c1ccccc1-2`: the Ratio in series [1] was found to be 8.2. Also, the EC50 in series [3] stood at 15.9 µM. Moreover, the viability in series [2] stood at 30.7%.

With `NCCCn1c2c(c3ccc(C(=O)O)cc3c1=O)C(=O)c1ccccc1-2`, in [1], the Ratio was less than 1. In addition, the viability in [2] came to 83.7%.

Take `NCCCCCn1c2c(c3ccccc3c1=O)C(=O)c1ccccc1-2`: in [1], the Ratio stood at 4.9. The same molecule showed an EC50 in [3] of 12.2 µM. Also, in [4], the Activity was determined as 83.8% and the fold change (FC) turned out to be 0.838. Besides, in [2], the viability worked out at 40.7%.

Consider `CN(C)CCCn1c2c(c3ccc([N+](=O)[O-])cc3c1=O)C(=O)c1ccccc1-2`, for which the Ratio in series [1] is less than 1. In addition, the viability in [2] turned out to be 83.7%.

For the molecule `NCCCCCCn1c2c(c3ccccc3c1=O)C(=O)c1ccccc1-2`, the Ratio in [1] amounted to 6.7. Besides, the EC50 in [3] was found to be 16.4 µM. For the same molecule, in series [4], the Activity amounted to 100% and the fold change (FC) amounted to 1. In series [2], the viability is 24.9%.

`CN(C)c1ccc2c3c(n(CCCN)c(=O)c2c1)-c1ccccc1C3=O`: in series [1], the Ratio was less than 1. Further, the viability in series [2] was 30.6%.

For `NCCCCn1c2c(c3ccccc3c1=O)C(=O)c1ccccc1-2`, in series [1], the Ratio worked out at 9.9. Also, the EC50 in [3] came to 11.3 µM. Besides, in series [4], the Activity was determined as 35.3% and the fold change (FC) stood at 0.353. Moreover, the viability in series [2] was found to be 53.8%.
